# High-throughput results from PubChem BioAssay.
# KCNK3 block: human KCNK3 channel inhibition, primary screen | O14649 | CHO-KCNK3 thallium flux, FluxOR fluorescence; active compounds read low | B-score at 10 µM | hit rate 0.84% among 340,000 | AID 602410;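 active = B-score under library mean minus 4 SD, starting fluorescence ratio at most library mean plus 5 SD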;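 note: more negative B-score means stronger inhibition of thallium flux through KCNK3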
# KCNQ1 block: human KCNQ1 channel inhibition; P51787; CHO-K1 KCNQ1, FluxOR thallium flux fluorescence; active compounds read high; B-score at 10 µM; hit rate 1.3% among 310,000; AID 2642;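 active = compounds whose thallium flux B-score, printed positive for inhibition, exceeds three library SD while starting fluorescence stays within three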;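 note: channel opened by potassium depolarization with thallium stimulus after 20 min compound exposure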
# hERG rescue: hERG (human) protection from proarrhythmic block. AID 1511. activation (rescue from dofetilide block), less the hit threshold, % at 10 µM. CHO-hERG, FluxOR thallium flux, dofetilide IC70 present. hit rate 0.51% among 310,000;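 active = activation above the mean of controls blocked by dofetilide plus 5 SD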;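 note: thallium influx through hERG after potassium depolarization seen as dye fluorescence rise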
# Target sequence (Q12809 whole entry, looked up): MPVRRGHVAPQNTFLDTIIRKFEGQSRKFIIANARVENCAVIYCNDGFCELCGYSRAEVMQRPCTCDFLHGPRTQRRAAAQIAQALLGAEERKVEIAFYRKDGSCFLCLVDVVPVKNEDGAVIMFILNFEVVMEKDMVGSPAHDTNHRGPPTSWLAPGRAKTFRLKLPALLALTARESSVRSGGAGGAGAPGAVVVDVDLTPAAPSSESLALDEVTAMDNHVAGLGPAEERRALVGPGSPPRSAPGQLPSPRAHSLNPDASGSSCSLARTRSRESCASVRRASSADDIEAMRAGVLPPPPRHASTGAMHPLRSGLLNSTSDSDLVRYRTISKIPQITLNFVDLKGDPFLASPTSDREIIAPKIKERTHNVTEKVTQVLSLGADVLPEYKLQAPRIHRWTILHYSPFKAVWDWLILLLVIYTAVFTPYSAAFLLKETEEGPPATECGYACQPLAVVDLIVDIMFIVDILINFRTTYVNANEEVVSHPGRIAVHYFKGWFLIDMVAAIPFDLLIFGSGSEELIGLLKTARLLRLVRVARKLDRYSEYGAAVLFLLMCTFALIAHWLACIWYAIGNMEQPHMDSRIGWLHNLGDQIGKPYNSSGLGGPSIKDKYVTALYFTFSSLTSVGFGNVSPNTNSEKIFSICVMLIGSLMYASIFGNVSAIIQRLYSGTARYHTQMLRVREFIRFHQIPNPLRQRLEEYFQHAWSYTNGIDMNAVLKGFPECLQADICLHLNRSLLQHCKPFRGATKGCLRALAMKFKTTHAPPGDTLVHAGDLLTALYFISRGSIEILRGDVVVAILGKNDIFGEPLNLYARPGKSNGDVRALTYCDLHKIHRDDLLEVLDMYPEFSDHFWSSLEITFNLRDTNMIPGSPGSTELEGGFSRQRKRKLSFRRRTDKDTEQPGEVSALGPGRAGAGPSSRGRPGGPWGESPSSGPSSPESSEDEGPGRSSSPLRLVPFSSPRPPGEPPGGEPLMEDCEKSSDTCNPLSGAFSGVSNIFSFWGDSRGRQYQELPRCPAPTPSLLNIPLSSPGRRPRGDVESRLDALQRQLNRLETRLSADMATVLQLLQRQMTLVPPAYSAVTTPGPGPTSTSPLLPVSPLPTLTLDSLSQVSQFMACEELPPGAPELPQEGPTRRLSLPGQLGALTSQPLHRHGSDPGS
# KCNQ1 pot: potentiates or activates the human KCNQ1 potassium channel | CHO-K1 KCNQ1, thallium flux FluxOR fluorescence; active compounds read high | B-score at 10 µM | hit rate 0.35% among 310,000;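 active = fluorescence ratio B-score, a plate-corrected score, at least three library SD, with initial intensity B-score within 5 SD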
#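 Test system: CHO-K1 cells stably expressing KCNQ1 / Medium: assay buffer / Also added: depolarizing K+/Tl+ stimulus, K2SO4 and Tl2SO4 each 12.5 mM in 5x stock / Incubation: 90 min dye loading and 20 min compound exposure, both at room temperature / Signal: thallium influx via FluxOR fluorescence, kinetic imaging / Evaluation: B score of baseline-normalized fluorescence ratio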
# KCNK9 inh: blocks the human KCNK9 two-pore domain potassium channel; HEK293 KCNK9, FluxOR thallium flux fluorescence; active compounds read low; B-score at 10 µM; Q9NPC2; hit rate 1.2% among 310,000;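 active = ratio B-score over 3 SD below the library mean, with starting fluorescence within 5 SD of its mean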;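 note: negative B-score means less thallium flux so channel inhibition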
# * = called active by the depositor; i = inactive; . = not tested or not shown. Compounds with a hit are over-represented: about 3.1% of the library has one in this group of screens.
SMILES,KCNK3 block,KCNQ1 block,hERG rescue,KCNQ1 pot,KCNK9 inh
CCOc1ccc(NS(=O)(=O)c2ccc(C(=O)N3CCN(C(C)=O)CC3)cc2)cc1,i,i,-7.2,i,i
CC1CCCCC1NC(=O)COC(=O)c1ccc2c(c1)NC(=O)CS2 (stereo not drawn),i,.,.,.,.
CCc1c(C(=O)NN2C(=O)C3CCCCC3C2=O)csc1C (stereo not drawn),i,i,-2.6,i,i
Cc1cc(C)nc(SCc2nnc(SCC(=O)Nc3nc(-c4ccccc4)cs3)n2-c2ccccc2)n1,i,i,6.5*,i,i
Cc1ccccc1NC(=O)c1nn(C)c(C(=O)Nc2ccccc2C)c1[N+](=O)[O-],i,i,-2.1,i,i
CCCCc1sc(-c2c(C#N)c(N)nc3c2CCCCC3)cc1[N+](=O)[O-],i,i,-4.1,i,-6.74*
CCOC(=O)N1CCN(CC(O)COCCC23CC4CC(CC(C4)C2)C3)CC1 (stereo not drawn),i,i,-3.6,i,i
COC(=O)C1CN(S(=O)(=O)c2ccccc2)CCN1S(=O)(=O)c1ccccc1 (stereo not drawn),i,i,-11.6,i,-7.3*
Cc1cc(C(=O)CN2CCN(CC(=O)Nc3ccc(F)cc3)CC2)c(C)n1C1CC1,i,.,.,.,.
CC(C)CC(C(=O)NC1CCCC1)N(Cc1ccc2c(c1)OCO2)C(=O)c1snc(C(N)=O)c1N (stereo not drawn),i,6*,-11.4,i,i
O=C(Nc1ccccc1)C1=C[C@@H](C2CCCCC2)C[C@@H](OCc2ccc(CO)cc2)O1,i,i,-5.7,i,-7.11*
COc1ccc(/C=C(\C#N)C(=O)OCC(=O)Nc2ccc(C(C)(C)C)cc2)cc1,i,7*,-14.1,i,i
Cn1c(=O)c2c(nc(N3CCc4ccccc4C3)n2Cc2ccc(Br)cc2)n(C)c1=O,i,i,-10.9,i,-7*
CCSc1nc(=S)cc(C)[nH]1,i,i,25*,24*,i
CCOC(=O)c1c(NC(=O)CSc2nnc(-c3ccc(C)cc3)o2)sc(C(C)=O)c1C,-10.1*,.,.,.,.
OCCNCCOc1ccccc1F,i,i,-2.5,i,i
CC(=O)Nc1cccc(NC(=O)c2c(-c3c(Cl)cccc3Cl)noc2C)c1,i,i,-5.4,i,i
COc1ccc(C(CNC(=O)c2ccc(OC)c(S(=O)(=O)N3CCCC3)c2)N2CCCC2)cc1 (stereo not drawn),i,.,.,.,.
N#CCCSc1nc(N2CCOCC2)c2c(c1C#N)CCCC2,i,i,-16.0,i,i
O=C(Cn1cc([N+](=O)[O-])nc1[N+](=O)[O-])N1CCN(c2ccccc2)CC1,i,i,-6.0,i,i
O=C(CSc1nnc(SCc2cccc3ccccc23)s1)c1ccc2c(c1)OCO2,i,i,-7.5,8*,i
CCOP(=O)(OCC)c1nc(-c2ccc(C)cc2)oc1N1CCOCC1,i,i,-3.2,i,i
CC(=O)Nc1ccc(S(=O)(=O)Nc2ccccc2N2CCOCC2)cc1,i,.,.,.,.
C[C@H](CO)N1C[C@H](C)[C@@H](CN(C)C(=O)Nc2ccc(C(F)(F)F)cc2)Oc2c(NC(=O)Nc3ccc4c(c3)OCO4)cccc2C1=O,-8.98*,.,.,.,.
CCOc1cc(N2CCOCC2)c(OCC)cc1NC(=O)CN1C(=O)C2CC=CCC2C1=O (stereo not drawn),i,i,7.2*,i,i
SMILES,KCNK3 block,KCNQ1 block,hERG rescue,KCNQ1 pot,KCNK9 inh
CCOc1ccc(OCCCCOc2ccccc2C(C)=O)cc1,i,7*,-16.4,i,i
Cc1c(C)n(CC(O)CN2CCOCC2)c2ccccc12 (stereo not drawn),i,i,-4.5,i,i
Cc1ccc(-c2csc(NC(=S)NC(=O)c3ccco3)n2)cc1,i,i,-5.1,28*,i
COc1ccc2cc(C(=O)N/N=C/c3sc4ccccc4c3O)ccc2c1,i,9*,-13.6,i,i
c1ccc(N2CCN(c3nc(-c4cccs4)nc4ccccc34)CC2)cc1,i,i,-16.7,i,-14.1*
Cc1noc(C)c1CSCC(=O)Oc1ccc(N(C)S(=O)(=O)c2ccc(Cl)cc2)cc1,i,i,-9.9,i,i
CC(=O)N(Cc1ccccc1C)c1cccc(C)c1C,i,i,-4.9,i,i
Cc1cc(C)cc(C(=O)NCC(=O)N2CCN(C(c3ccccc3)c3ccccc3)CC2)c1,i,6*,-17.5,i,i
Cc1cc(C(=O)CSc2nncn2C)c(C)n1-c1ccccc1,i,i,-14.1,i,i
O=C1/C(=C/c2cccc(F)c2)Oc2cc(O)ccc21,i,14*,-8.4,i,i
O=C(NC12CC3CC(CC(C3)C1)C2)c1cc2nc(-c3ccco3)cc(C(F)(F)F)n2n1,i,6*,-3.3,i,i
CCN1CCN(C(=O)c2cc3c(s2)-c2c(C)cccc2OC3)CC1,i,i,-10.6,i,i
O=C(CSc1ccc2c(c1)OCCO2)NC(=O)Cc1ccccc1,i,i,-4.4,i,i
CC(C)CC(COCc1ccc(Cl)cc1)N1CCN(C(=O)c2cccc(C(F)(F)F)c2)CCC1=O (stereo not drawn),i,i,-14.1,i,i
C=CCCCN(Cc1ccccc1)S(=O)(=O)c1ccccc1Br,i,i,-16.5,i,-7.71*
CC(O)CNCCNCc1c(OCc2ccccc2)ccc2ccccc12 (stereo not drawn),i,i,-14.1,i,i
O=C(Nc1cnn(C23CC4CC(CC(C4)C2)C3)c1)c1cnn2c(C(F)(F)F)cc(-c3ccco3)nc12,i,11*,-26.4,i,i
Cc1cccc(Cn2c(O)c(N=NC(=S)Nc3ccccc3F)c3ccccc32)c1,i,i,27.0*,8*,i
CC(C)CCNC(=O)CCCc1ccccc1,i,i,-2.8,i,i
Cc1sc(-c2ccccn2)nc1OC(=O)c1cccc(Cl)c1Cl,i,i,5.8*,i,i
COc1ccc(C(=O)CC(=O)C(=O)Nc2ccccc2)cc1,i,i,5.0*,i,i
N=c1oc2cc(O)ccc2cc1C(=O)Nc1ccc(Br)cc1,i,8*,-4.6,i,i
CCN(CC)C(=O)Cn1cc(C(=O)C(=O)Nc2ccc3c(c2)OCCO3)c2ccccc21,i,i,-5.6,i,i
COc1ccc(C)cc1NC(=O)C(OC(=O)CNC(=O)c1ccc(Oc2ccccc2)cc1)c1ccccc1 (stereo not drawn),i,i,-14.8,i,-7.94*
COc1ccc(C(=O)CC(=O)C(=O)Nc2ccc(C)c(Cl)c2)cc1,i,i,16.6*,9*,i
CC(C)c1ccccc1NC(=O)CNCCOc1ccccc1F,i,6*,-5.6,i,i
O=C(Oc1ccc(N(Cc2cccs2)C2=NS(=O)(=O)c3ccccc32)cc1)c1ccccc1F,i,i,-9.2,i,i
O=[N+]([O-])c1ccc(O)c(C=Nc2ccc3c(c2)OCCO3)c1,i,i,-10.1,i,i
